rCAG binder: binders of r(CAG) RNA repeats, primary screen, biochemical, fluorescence; r(CAG) RNA repeat, TO-PRO-1 dye displacement fluorescence; inhibition, % at 3 µM; 1.3% of 370,000 active;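 active means inhibition above the plate cutoff, the mean of all test compounds on that plate plus 3 SD, cut at about 35% in these data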;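 further: higher means more dye released from RNA so lower well fluorescence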
MPTP block: mitochondrial permeability transition pore inhibitors, primary screen, biochemical, isolated mouse mitochondria, absorbance. Ca2+ swelling absorbance, 30 min. inhibition, % at 10 µM. 1.4% of 360,000 active;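 active means inhibition of 50% or more, scaled per plate between neutral and stimulator controls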
V-ATPase pHluor: regulators of yeast V-ATPase proton pumping, primary screen, pHLuorin cytosolic pH fluorescence; S. cerevisiae; response, % at 10 µM; 0.37% of 350,000 active; AID 504577, 2011; in the data active means response mostly above about 7.3%, no sharp cut-off; inactive means mostly below about 5.4%; further: actives read high
B2AR ag: beta2AR agonists driving receptor internalization, primary screen, cell-based, FAP fluorogen, flow cytometry; AID 504454, 2011; 0.43% of 340,000 active; response, % (concentration not given with the values); Beta-2 adrenergic receptor (Homo sapiens), P07550; Am2.2-beta2AR cells;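 active means response above a set limit, near 3 SD of response in nonfluorescent compounds, cut at about 42% in these data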
Target sequence (P07550 whole entry, looked up): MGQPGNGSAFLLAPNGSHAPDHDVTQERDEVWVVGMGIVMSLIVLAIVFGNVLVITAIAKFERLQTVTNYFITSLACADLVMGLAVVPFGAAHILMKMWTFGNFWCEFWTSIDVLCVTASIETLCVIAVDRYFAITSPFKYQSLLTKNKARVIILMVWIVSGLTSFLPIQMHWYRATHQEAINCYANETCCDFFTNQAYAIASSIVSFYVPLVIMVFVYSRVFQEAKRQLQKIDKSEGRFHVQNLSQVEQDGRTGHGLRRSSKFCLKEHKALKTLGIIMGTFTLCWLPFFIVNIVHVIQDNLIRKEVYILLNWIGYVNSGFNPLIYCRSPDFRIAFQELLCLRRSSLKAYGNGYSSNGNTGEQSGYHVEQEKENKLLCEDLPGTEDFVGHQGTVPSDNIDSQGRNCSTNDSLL
T cell modulator: modulators of CD8 T cell-vesicle binding, primary screen, mouse 2C CD8+ T cells, flow cytometry; 2C CD8+ T cell-vesicle binding; active compounds read low; response (vesicle binding), % at 7 µM; 0.068% of 330,000 active;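 active means response, share of CD8 T cells binding vesicles, and their 90th percentile fluorescence all below set limits, cut at about 80% in these data, passing the limit was not always enough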;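 further: values below 100% mean blocked vesicle binding to the CD8+ T cells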
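incubation = binding step 1.5 h, 37 °C, antibody labelling 20 min, ice | test system = 2C mouse CD8+ T cells | read-out basis = percent CD8+ FL2 mean versus row control | controls = Peptide-free naked vesicles (low) and QL9 vesicles with 0.7% DMSO vehicle (high) | detection = flow cytometry of vesicle-bound cells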
Exocytosis inh: LAMP-1 surface exposure blockers, TALL-104 cells – cell-based, flow cytometry, MLPCN library, primary screen; AID 651702, 2012; TALL-104 LAMP-1 surface exposure; cells stimulated with thapsigargin and PMA; 0.66% of 360,000 active; inhibition, % at 10 µM;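 active means inhibition above about 55%, limit read from the data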
Rh123 counter: fluorescence retest of MPTP screen hits in isolated mitochondria, single concentration; membrane potential, Rhodamine 123 fluorescence; 78% of 5,000 active; shares compounds with MPTP block; AID 624504, 2012; inhibition, % at 10 µM; in the data active means inhibition above about 22%
MPTP swell DR: mitochondrial permeability transition pore inhibitors, dose response, biochemical, absorbance, uHTS hits | shares compounds with MPTP block | isolated mitochondria swelling | IC50, µM | 58% of 780 active | AID 651561, 2012; in the data active means IC50 below about 20 µM
MPTP counter DR: fluorescent counter-screen in isolated mitochondria, dose response, counter-screen for MPTP inhibitor project, biochemical, fluorescence, uHTS hits. IC50, µM. shares compounds with MPTP block. isolated mitochondria counterscreen, fluorescence read-out. 49% of 780 active; in the data active means IC50 below about 80 µM
Numbers stand for hits; 0 = inactive; - = no result given; ! = not confirmed by another sample. This is a sample that favours compounds with a hit; in the whole collection about 3.8% have one here.

SMILES	rCAG binder	MPTP block	V-ATPase pHluor	B2AR ag	T cell modulator	Exocytosis inh	Rh123 counter	others
CN1CCCC1C(O)(c1ccccc1)c1ccccc1 (stereo unspecified)	0	0	0	0	0	0	-
CCCCN1C(=O)/C(=C/c2ccc(N3CCCCCC3)cc2)C(=O)NC1=S	-	-	-	-	0	-	-
CCOC(=O)c1ccc(N=C(CC)c2c(O)n(C)c(=O)n(C)c2=O)cc1	0	90.5	0	0	0	0	0	MPTP swell DR=2.11;MPTP counter DR=22.7
CN1CCCC1CCOC(C)(c1ccccc1)c1ccc(Cl)cc1 (stereo unspecified)	0	80.7	0	0	-	0	0	MPTP swell DR=6.08;MPTP counter DR=0
Oc1ccc(C2NCc3ccccc3-n3cccc32)cc1Cl (stereo unspecified)	0	83.9!	0	0	0	0	0	MPTP swell DR=0;MPTP counter DR=0
CSc1ncc(/C=C2/C(=O)NC(=O)N(C)C2=O)cn1	0	0	0	0	0	0	-
O=C(CNC(=O)c1cccc(Cl)c1)Nc1ccc(Br)cc1C(=O)c1ccccc1	0	0	0	0	0	0	-
COC(=O)C1CC(OC(C)=O)C(=O)[C@H]2C1(C)CC[C@H]1C(=O)OC(c3ccoc3)CC12C (stereo partly specified)	0	-	-	-	-	-	-
CNCC(O)c1cccc(OC(=O)c2ccccc2C)c1 (stereo unspecified)	0	61.0	0	0	0	0	0	MPTP swell DR=8.89;MPTP counter DR=0
O=C(CNC(=O)c1ccc(Cl)cc1)Nc1ccc(Br)cc1C(=O)c1ccccc1	0	50.2	0	0	0	0	66.6
CCOc1cc(C)cc2oc(=O)c3c(c12)CCCC3	0	0	0	0	0	0	-
CSc1ncc(/C=C2/C(=O)NC(=O)N(C3CCCCC3)C2=O)cn1	0	90.5	0	0	0	0	0	MPTP swell DR=3.38;MPTP counter DR=0
Cc1cc(OC(=O)c2cccs2)c2c3c(c(=O)oc2c1)CCCC3	0	67.8	0	0	0	0	86.0
O=C(Nc1ccc(Cl)cc1)O/N=C(\c1ccccc1)c1ccccn1	0	87.1	0	0	0	0	101.0
Nc1c2c(nc3sc4c(c13)CCCC4)CCCC2	0	55.4	0	0	0	0	79.9
Cc1cc(OC(=O)c2ccco2)c2c3c(c(=O)oc2c1)CCCC3	0	103.8	0	0	0	0	86.9
CCC(=Nc1ccc2c(c1)CCC2)c1c(O)n(C)c(=O)n(C)c1=O	0	0	0	0	0	0	-
CC[C@]12CCN(CC3(O)CC3)C(Cc3ccc(O)cc31)C2(C)C	0	-	-	-	-	-	-
CN(Cc1cccc(-c2ccncc2)c1)C(=O)Oc1ccccc1Cl	-	0	-	-	-	0	-
CC(C)CCP(=O)(O)O	0	-	-	-	-	-	-
Nc1ncnc2c1ncn2[C@@H]1O[C@H](C(=O)NCCc2ccc(F)cc2)[C@@H](O)[C@H]1O	0	0	-	-	-	0	-
Cn1cc(/C=C2\C(=O)NC(=O)N(c3ccccc3)C2=O)c2ccccc21	0	0	0	0	0	0	-
CN1C(=O)/C(=C\c2ccc(N3CCCCCC3)cc2)C(=O)NC1=S	0	71.4	0	0	0	0	0	MPTP swell DR=0;MPTP counter DR=57.3
CCOc1cc(CNCCc2c[nH]c3ccccc23)cc(Cl)c1OC	0	95.3	0	0	0	0	0	MPTP swell DR=3.39;MPTP counter DR=18.4
Cc1ccc(OC(=O)N(C)C[C@H]2OCc3cnnn3CCCC(=O)N([C@@H](C)CO)C[C@@H]2C)cc1	0	-	-	-	-	-	-
SMILES	rCAG binder	MPTP block	V-ATPase pHluor	B2AR ag	T cell modulator	Exocytosis inh	Rh123 counter	others
Cc1cc(S(=O)(=O)NC(C)C)ccc1OCC(=O)N1CCN(Cc2ccc3c(c2)OCO3)CC1	0	0	0	0	0	0	-
OC1(c2ccc(Cl)cc2)CCN(Cc2c[nH]c3ccccc23)CC1	0	94.5	0	0	0	0	0	MPTP swell DR=5.34;MPTP counter DR=0
CN1CCN(c2cc(N3CCCCCC3)c(F)cc2[N+](=O)[O-])CC1	0	52.3	0	0	0	0	0	MPTP swell DR=13;MPTP counter DR=0
CCCCn1c(O)c(C(CC)=NCc2ccc3c(c2)OCO3)c(=O)[nH]c1=O	0	67.9	0	0	0	0	26.7
CC(C)NS(=O)(=O)c1ccc(OCC(=O)N2CCN(Cc3ccc4c(c3)OCO4)CC2)c(Cl)c1	0	53.9	0	0	0	0	32.4
c1ccc2c(CN3CCCCC3)c[nH]c2c1	0	0	0	0	0	0	-
c1ccc(-c2nc3ccccc3nc2-c2ccc(CN3CCC(n4nnc5ccccc54)CC3)cc2)cc1	0	-	-	-	-	-	-
Cc1nc(N2CCN(Cc3ccc4c(c3)OCO4)CC2)[nH]c(=O)c1C	0	0	0	0	-	0	-
CCN(CCCl)c1cc(CN(C)C)cc(NC(=O)c2ccc(C(=O)Nc3cc(CN(C)C)cc(N(CC)CCCl)c3)cc2)c1	0	81.6	0	46.7	-	0	0
CCN1CCN(c2cc(N3CCCC3)c([N+](=O)[O-])cc2F)CC1	0	0	0	0	0	0	-
Cc1ccc(Cl)cc1N1CCN(CCN)CC1	0	78.4	0	0	0	0	0	MPTP swell DR=12.4;MPTP counter DR=0
CN(Cc1cccc(-c2ccncc2)c1)C(=O)Oc1ccccc1Cc1ccccc1	-	89.5	-	-	-	0	114.3
O=S(=O)(c1ccc(Cl)cc1)N1Cc2ccc(Br)cc2-n2nncc2C1	0	-	-	-	-	-	-
CN(C)c1ccc(/C=C/C=C2/C(=O)NC(=O)N(c3ccccc3)C2=O)cc1	0	50.8	0	0	-	0	0
Cc1ccc(C[n+]2c(-c3ccc(C)cc3)cc(-c3ccc(C)cc3)cc2-c2ccc(C)cc2)cc1	-	92.7	0	0	0	0	115.9
CC(C)S(=O)(=O)N1Cc2ccc(Br)cc2-n2nncc2C1	0	-	-	-	-	-	-
CC(C)OC(=O)C1C(c2ccc(I)cc2)CC2CCC1N2C (stereo unspecified)	0	-	-	-	-	-	-
CC(C)(C)c1ccc(CSc2cnn(C(C)(C)C)c(=O)c2Cl)cc1	0	92.5	0	0	0	0	84.6
Cc1ccc(-c2cc(-c3ccc(C)cc3)[n+](-c3ccc(C(=O)O)cc3)c(-c3ccc(C)cc3)c2)cc1	0	0	0	0	0	0	-
Cc1cc(OCC(=O)O)c2c3c(c(=O)oc2c1)CCCC3	0	0	0	0	0	0	-

Bioassay records (PubChem)
